MCL1 BIM primary – disrupts human MCL1 binding to BIM-BH3 peptide; inhibition, % at 10.9 µM; GST-MCL1 / FITC-Bim-BH3 fluorescence polarization; actives 0.68% (n = 320,000); AID 2057;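 active = inhibition above the mean inhibition of all tested compounds plus 3 SD, set per campaign, cut at about 40% in these data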;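 also: 0% = DMSO wells and 100% = unlabeled Bim-BH3 peptide control; higher means more loss of mP so more displacement of Bim peptide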
Bim-Mcl-1 – inhibitors of Bim-Mcl-1 interaction, human; Q07820; Bead-based flow cytometry, Bim peptide-Mcl-1 binding; inhibition, % at 10 µM; actives 0.1% (n = 190,000); in the data active = inhibition above about 40%;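 also: 0% = no compound tracer wells and 100% = peptide blocker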
DSG3 Ab inh – blocks pemphigus antibody binding to human desmoglein-3 | P32926 | DSG3-coupled beads, scFv-anti-DSG3-GFP binding, flow cytometry; active compounds read low | binding (percent of control), % at 10 µM | actives 0.48% (n = 310,000);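 active = binding more than 3 SD below its plate's average and above zero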;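 also: hits lower antibody fragment binding to DSG3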
Target sequence (P32926 whole entry, looked up, the tested form may be a part): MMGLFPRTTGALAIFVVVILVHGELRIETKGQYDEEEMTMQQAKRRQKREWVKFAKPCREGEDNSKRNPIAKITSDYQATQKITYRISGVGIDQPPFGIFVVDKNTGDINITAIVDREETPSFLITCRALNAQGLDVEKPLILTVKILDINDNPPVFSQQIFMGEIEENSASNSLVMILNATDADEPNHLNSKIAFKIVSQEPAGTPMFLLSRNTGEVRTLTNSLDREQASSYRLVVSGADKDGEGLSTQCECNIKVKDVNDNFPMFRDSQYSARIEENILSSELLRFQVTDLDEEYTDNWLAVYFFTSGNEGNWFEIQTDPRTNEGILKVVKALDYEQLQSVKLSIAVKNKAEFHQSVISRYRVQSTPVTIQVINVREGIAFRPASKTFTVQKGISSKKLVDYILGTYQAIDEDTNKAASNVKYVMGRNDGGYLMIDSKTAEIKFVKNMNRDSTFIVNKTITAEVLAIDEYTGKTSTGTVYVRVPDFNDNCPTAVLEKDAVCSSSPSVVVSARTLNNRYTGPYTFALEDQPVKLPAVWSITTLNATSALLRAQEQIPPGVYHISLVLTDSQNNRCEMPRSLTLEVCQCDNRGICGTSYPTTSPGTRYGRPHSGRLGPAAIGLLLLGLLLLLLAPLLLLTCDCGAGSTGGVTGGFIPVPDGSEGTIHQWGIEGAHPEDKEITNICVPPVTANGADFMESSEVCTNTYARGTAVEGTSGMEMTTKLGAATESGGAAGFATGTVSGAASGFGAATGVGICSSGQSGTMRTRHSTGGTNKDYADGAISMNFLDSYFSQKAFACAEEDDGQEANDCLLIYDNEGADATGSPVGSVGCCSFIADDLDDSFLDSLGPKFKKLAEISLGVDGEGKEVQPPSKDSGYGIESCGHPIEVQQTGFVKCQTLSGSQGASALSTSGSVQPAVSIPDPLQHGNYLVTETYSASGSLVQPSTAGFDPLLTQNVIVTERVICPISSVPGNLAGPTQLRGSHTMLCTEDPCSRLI
Mcl1-Noxa inh – Mcl-1/Noxa interaction inhibition; TR-FRET Mcl-1/Noxa peptide binding, 2 h; inhibition, % at 21.7 µM; actives 1.5% (n = 220,000);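 active = compounds that cut the protein-peptide binding signal by more than 50% relative to plate controls in a single-dose test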;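 also: His-tagged Mcl-1 with rhodamine Noxa BH3 peptide and terbium anti-His antibody; 0% = Mcl-1 plus Noxa peptide wells and 100% = peptide-only wells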
T cell modulator – T cell immune modulators affecting CD8 T cell-vesicle binding | response (vesicle binding), % at 7 µM | actives 0.068% (n = 330,000) | 2C CD8+ T cell-vesicle binding, flow cytometry; active compounds read low;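 active = response, share of CD8 T cells binding vesicles, and their 90th percentile fluorescence all below set limits, cut at about 80% in these data, passing the limit was not always enough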;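 also: values below 100% mean blocked vesicle binding to the CD8+ T cells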
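Incubation: binding step 1.5 h, 37 °C, antibody labelling 20 min, ice; system: murine 2C transgenic CD8+ T lymphocytes; technique: cytometric PE anti-B7-1 and Alexa647 anti-CD8 signals after 1% paraformaldehyde fixation; also added: QL9-charged Drosophila Ld/ICAM-1/B7-1 vesicles; control set: naked versus QL9-loaded vesicles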
Mcl1-Bid inh – disrupts binding of human Mcl-1 to Bid peptide. TR-FRET Mcl-1/Bid-Dy647 peptide binding, 1536-well. inhibition, % at 21.7 µM. actives 0.97% (n = 220,000). AID 1021;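 active = compounds that cut the binding signal by more than half at the single screening dose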;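 also: His-tagged Mcl-1 with europium anti-His antibody binding Bid BH3 peptide; 0% = Mcl-1 plus peptide wells and 100% = peptide-only wells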
* marks the source's active call; other numbers are inactive results; i = inactive; / = no result given. This is a sample that favours compounds with a hit; in the whole collection about 2.3% have one here.

SMILES | MCL1 BIM primary | Bim-Mcl-1 | DSG3 Ab inh | Mcl1-Noxa inh | T cell modulator | Mcl1-Bid inh
Nc1ncnc(N)c1NC(=O)c1ccc(OCc2ccccc2)cc1 | / | / | 101 | / | / | /
Cc1ccc(S(=O)(=O)C2CS(=O)(=O)CC2O)cc1 (centres undefined) | -6 | -2 | 102 | -10 | 529 | -3
O=C(CNC(=O)c1cccc(-n2cccc2)c1)Nc1ccccc1Br | / | / | 101 | / | / | /
CCc1ccc(N=C2NC(=O)/C(=C/c3cc(OC)c(OC)c(OC)c3)S2)cc1 | -2 | / | 105 | / | 211 | /
O=C(C=C1SCCS1)/C=C/c1ccco1 | 37 | -3 | 101 | 42 | 182 | -42
CCn1c(CSc2nnc(-c3cccnc3)n2-c2ccccc2C)nc2cc(C(=O)O)ccc21 | 32 | 0 | / | 38 | 163 | -21
CCn1nc([N+](=O)[O-])c(C(C#N)c2nc3cc(C(F)(F)F)ccc3s2)c(Cl)c1=O (centres undefined) | 6 | 4 | 96 | 90* | 116 | 36
CCOc1ccc(C(=O)NCC(=O)OCC(=O)N(C)CC(=O)Nc2ccccc2CC)cc1OCC | / | / | 104 | / | / | /
Cn1nc(-c2ccccc2)c(N2CCCCC2)cc1=O | -2 | -2 | 100 | -2 | 262 | 39
COc1ccc(N2CCN(C(=O)Cn3nnc(-c4ccc(N(C)C)cc4)n3)CC2)cc1 | -3 | 0 | / | 52* | 278 | 60*
COc1cc(SC)ccc1C(=O)NCCCn1ccnc1 | -2 | / | 118 | / | 338 | /
CC1(C)CC(=O)C=C(c2ccc(-c3cnc4ccccc4c3)cc2)C1=O | / | / | 98 | / | / | /
O=C(CCSc1ccc(Cl)cc1)c1ccco1 | 15 | / | 97 | / | 587 | /
COCCn1c(N)c(C(=S)NC(=O)c2cccs2)c(=O)[nH]c1=O | 7 | / | 97 | 70* | 488 | -6
CCOc1ccc(NS(=O)(=O)c2cccs2)cc1S(=O)(=O)N1CCCC1 | / | / | 98 | / | / | /
C/C=C\C=C/C(=O)Nc1cccc(C2=NOC3(C2)C[C@@H](C(N)=O)N(C(=O)c2ccccc2)C3)c1 (some centres undefined) | -3 | / | / | 75* | 536 | 21
COc1ccc(NS(=O)(=O)c2cc(NC(=O)c3ccc(=O)[nH]c3)ccc2N2CCCC2)cc1 | 4 | / | 101 | / | 360 | /
COc1ccc(-c2nn(-c3ccccc3)cc2/C=N/Nc2ccc3ccccc3n2)cc1OC | 3 | 0 | 93 | 18 | 260 | -13
Cc1sc2nc(CN3CCN(c4ccc(O)cc4)CC3)[nH]c(=O)c2c1C | 17 | / | 99 | 67* | 521 | -36
Cc1cc(C)c(NC(=S)NC(=O)c2ccc(-c3ccccc3)cc2)c(C)c1 | 11 | 0 | 41* | 22 | 936 | -1
Cc1cc2ncn(/N=C/c3ccc(-c4ccccc4)o3)c2cc1C | 6 | -1 | 123 | 22 | i | 6
O=C(COc1ccccc1)Nc1cc(Cl)ccc1Cl | 0 | / | 80* | / | 382 | /
CCCCC1=CC2=CC(=O)C(C)(OC(=O)CC)C(=O)C2=CN1CC(C)C (centres undefined) | 41* | / | / | -5 | 450 | -73
CCOC(=O)c1cc(C(=O)OCC)c(=O)[nH]c1C | 4 | -1 | / | -23 | 181 | -7
Cc1ccc2[nH]c3c(NCc4ccco4)ncnc3c2c1 | 3 | 4 | 95 | 55* | i | -11
SMILES | MCL1 BIM primary | Bim-Mcl-1 | DSG3 Ab inh | Mcl1-Noxa inh | T cell modulator | Mcl1-Bid inh
CCOC(=O)c1ccc(N/N=C/c2cc(Br)cc([N+](=O)[O-])c2O)cc1 | 3 | 1 | 104 | 61* | 211 | -6
CCCCCCC(=O)Nc1ccc(C(=O)N2CCCC2)cc1 | -1 | -2 | 101 | 10 | 406 | -13
CCOC(=O)c1c(-c2ccc(C)cc2)csc1NC(=O)/C(C#N)=C/c1ccc(O)c(OC)c1 | / | -6 | 306 | 90* | / | 28
O=C(CSc1nc2ncc(Br)cc2[nH]1)c1cccc([N+](=O)[O-])c1 | -8 | -2 | 79 | 64* | 158 | -81
O=S(=O)(c1ccc2ccccc2c1)N1CCOCC1 | -2 | / | / | / | 157 | /
c1ccc(-c2cc(-c3nn4c(-c5ccco5)nnc4s3)c3ccccc3n2)cc1 | 13 | 4 | 88 | 51* | 908 | 38
CC1=C(C(=O)OCc2ccccc2)C(c2cccc3ccccc23)NC(=O)N1CCCC(=O)O (centres undefined) | -14 | / | 90 | / | 380 | /
Cc1ccccc1-n1c(SCC(=O)N/N=C/C=C/c2ccccc2[N+](=O)[O-])nc2ccccc2c1=O | -9 | -1 | 94 | 63* | 168 | 0
CCOC(=O)CC1=C(C(=O)OCC)C(c2ccc(OC)cc2OC)C(C#N)=C(N)O1 (centres undefined) | 43* | -3 | 106 | -1 | 240 | -81
O=C(c1cnccn1)N1CCN(c2ccccc2F)CC1 | 2 | 57* | 102 | -9 | 128 | -28
O=C(Cc1cn(-c2ccccc2)nc1-c1ccccc1)N1CCCCC1 | 1 | / | 112 | / | 232 | /
CCCCN(CC)S(=O)(=O)c1ccc(C(=O)N=c2sc3cc(NC(C)=O)ccc3n2C)cc1 | 0 | -5 | 141 | 0 | 390 | -3
O=C(COc1cccc2c1CCN(Cc1ccc(Br)cc1)C2=O)NCc1ccco1 | -1 | 6 | 102 | 17 | 475 | 95*
COc1ccc(Nc2nc(C)c3ccccc3n2)cc1 | 2 | -2 | 88 | 17 | 246 | 102*
COc1ccc(-c2cn3ccccc3n2)cc1 | -4 | / | 96 | 17 | 305 | -70
CN(C)c1ccc(NC(=O)CSc2nnc(-c3ccco3)c(-c3ccco3)n2)cc1 | 32 | / | 95 | / | 377 | /
COc1ccc(OC)c(NC(=S)N(CCc2c(C)[nH]c3ccccc23)Cc2cccs2)c1 | 0 | 0 | 100 | 12 | 508 | -17
NC(=O)NC(CC(=O)NCCc1ccc(S(N)(=O)=O)cc1)c1ccc(Cl)cc1 (centres undefined) | -4 | / | 92 | 3 | 598 | 84*
O=c1oc2ccccc2c(Nc2ccccc2O)c1[N+](=O)[O-] | 6 | -2 | 111 | 14 | 152 | -20
CCN(CC)c1ccc(NC(=O)COc2ccc(N(C)S(=O)(=O)c3cccs3)cc2)cc1 | 3 | -2 | 102 | 65* | 234 | -18
CCOC(=O)Cn1c(=O)oc2cc(S(=O)(=O)Nc3ccc(N(CC)CC)cc3C)ccc21 | 4 | -2 | 111 | 54* | 168 | -12
Brc1cnc2nc(SC/C=C/c3ccccc3)[nH]c2c1 | 2 | / | 96 | 6 | 65 | -7

Bioassay records: PubChem, several laboratories
